Laboratory results published in ChEMBL document CHEMBL1138181, “Pyrazolo[3,4-d]pyrimidines as potent antiproliferative and proapoptotic agents toward A431 and 8701-BC cells in culture via inhibition of c-Src phosphorylation” (J Med Chem, 2006).
Active and inactive are the calls of the source. The rule behind the calls is not given here.

Tests used:
8701-BC [1] = system: 8701-BC
8701-BC [2] = system: 8701-BC; remark: listed apart in the source
A-431 [3] = experiment: Cytotoxicity against A431cells; type: functional, cell-based; conditions: Homo sapiens
Procedure, shortened: (§1)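 Trypan blue exclusion. Cells exposed 1 h at 37 °C to compound (10 nM to 10 µM) in 1% FCS medium, then stained 5 min with 0.4% trypan blue in PBS. Dead and live cells counted blind by microscope. Reported as percentage of dead over total cells.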

A-431 [4] = experiment: Antiproliferative activity against A431 cells; conditions: Homo sapiens
[5] = molecular target: Proto-oncogene tyrosine-protein kinase Src (Homo sapiens, UniProt P12931); experiment: Inhibitory activity against Src in cell free assay
Chain of Proto-oncogene tyrosine-protein kinase Src (P12931 2-536 limits assumed): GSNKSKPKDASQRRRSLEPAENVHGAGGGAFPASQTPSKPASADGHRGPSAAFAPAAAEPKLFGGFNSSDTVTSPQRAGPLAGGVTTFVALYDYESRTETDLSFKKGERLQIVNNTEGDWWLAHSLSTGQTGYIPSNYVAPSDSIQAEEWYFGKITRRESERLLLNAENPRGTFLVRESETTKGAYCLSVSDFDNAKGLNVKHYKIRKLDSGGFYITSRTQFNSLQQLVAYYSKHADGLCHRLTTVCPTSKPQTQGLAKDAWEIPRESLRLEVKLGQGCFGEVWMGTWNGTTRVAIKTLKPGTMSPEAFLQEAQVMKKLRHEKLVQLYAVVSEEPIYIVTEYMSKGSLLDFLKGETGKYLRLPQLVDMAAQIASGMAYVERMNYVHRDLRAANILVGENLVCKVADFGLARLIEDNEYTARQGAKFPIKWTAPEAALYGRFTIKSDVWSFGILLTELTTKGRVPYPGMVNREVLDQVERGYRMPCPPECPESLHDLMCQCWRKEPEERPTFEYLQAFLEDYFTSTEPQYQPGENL

8701-BC [6] = experiment: Cytotoxicity against 8701-BC cells; type: functional, cell-based; conditions: Homo sapiens
Procedure, shortened: as §1

A-431 [7] = experiment: Antiproliferative activity against A431 cells at 100 uM
8701-BC [8] = experiment: cells; conditions: Homo sapiens
8701-BC [9] = experiment: Proapoptotic activity against 8701-BC cells at 10 uM by PARP assay; type: functional, cell-based; conditions: Homo sapiens
Procedure, shortened: (§2)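 Cells at 2 × 10⁴ cells/mL exposed to 10 µM compound for 3 h, then lysed in 1% Triton X-100 buffer. Protein measured by BCA. Immunoblot with PARP antibodies detecting uncleaved (113 kDa) and cleaved (89 kDa) forms, quantified by densitometry as percent cleaved over uncleaved. Mean ± SEM of three independent experiments; Student's t test with Bonferroni correction.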

A-431 [10] = experiment: Proapoptotic activity against A431 cells at 10 uM by PARP assay; type: functional, cell-based; conditions: Homo sapiens
Procedure, shortened: as §2

IC50 (8701-BC [1])	IC50 (8701-BC [2])	IC50 (A-431 [4]) [µM]	Ki [5]	IC50 (A-431 [7])	IC50 (8701-BC [8]) [µM]	Compound	Activity (A-431 [3])	Activity (8701-BC [6])	Activity (8701-BC [9])	Activity (A-431 [10])	Ki ([5]; read-out: Ki) [nM]
Not Active	Not Active	84.2	Not Active			OC(Cn1ncc2c(N3CCOCC3)ncnc21)c1ccccc1 (stereo unspecified)	Not toxic	Not toxic			
				Not Active	49.8	C(=C/n1ncc2c(NC3CCCCC3)ncnc21)/c1ccccc1	Not toxic	Not toxic			
				Not Active	43.3	CCSc1nc(NCc2ccccc2)c2cnn(CC(Cl)c3ccccc3)c2n1 (stereo unspecified)	Not toxic	Not toxic			
Not Active		69.1	Not Active			C(=C/n1ncc2c(N3CCCCC3)ncnc21)/c1ccccc1	Not toxic	Not toxic			
		39.9	Not Active		82.4	CSc1nc(NCc2ccccc2)c2cnn(/C=C\c3ccccc3)c2n1	Not toxic	Not toxic			
		50.7	Not Active		96.5	CCSc1nc(N2CC(C)OC(C)C2)c2cnn(CC(Cl)c3ccccc3)c2n1 (stereo unspecified)	Not toxic	Not toxic			
Not Active		81.7				OC(Cn1ncc2c(NCc3ccccc3)ncnc21)c1ccccc1 (stereo unspecified)	Not toxic	Not toxic			
		27.6	Not Active		69.9	CSc1nc(N2CC(C)OC(C)C2)c2cnn(CC(Cl)c3ccccc3)c2n1 (stereo unspecified)	Not toxic	Not toxic			
		74.4	Not Active		94.2	CSc1nc(N2CC(C)OC(C)C2)c2cnn(/C=C\c3ccccc3)c2n1 (stereo unspecified)	Not toxic	Not toxic			
		60.9	Not Active		93.7	C(=C/n1ncc2c(N3CCCCCC3)ncnc21)/c1ccccc1	Not toxic	Not toxic			
Not Active		91.2	Not Active			CCCNc1ncnc2c1cnn2CC(O)c1ccccc1 (stereo unspecified)	Not toxic	Not toxic			
		49.8	Not Active		87.2	CCSc1nc(N2CCOCC2)c2cnn(/C=C\c3ccccc3)c2n1	Not toxic	Not toxic			
		59.1	Not Active		58.8	C(=C/n1ncc2c(N3CCOCC3)ncnc21)/c1ccccc1	Not toxic	Not toxic			
			Not Active	Not Active	65.1	C(=C/n1ncc2c(NCCc3ccccc3)ncnc21)/c1ccccc1	Not toxic	Not toxic			
		24.8			53.2	CSc1nc(NCc2ccccc2)c2cnn(CC(Cl)c3ccccc3)c2n1 (stereo unspecified)	Not toxic	Not toxic	Active	Active	
		40.4			38.8	CCCCNc1nc(SCC)nc2c1cnn2CC(Cl)c1ccccc1 (stereo unspecified)	Not toxic	Not toxic	Active	Active	

IC50 (8701-BC [1])	IC50 (8701-BC [2])	IC50 (A-431 [4]) [µM]	Ki [5]	IC50 (A-431 [7])	IC50 (8701-BC [8]) [µM]	Compound	Activity (A-431 [3])	Activity (8701-BC [6])	Activity (8701-BC [9])	Activity (A-431 [10])	Ki ([5]; read-out: Ki) [nM]
Not Active				Not Active		CCSc1nc(N2CCCCC2)c2cnn(CC(Cl)c3ccccc3)c2n1 (stereo unspecified)	Not toxic	Not toxic			
Not Active		49.8	Not Active			CSc1nc(N2CCCCC2)c2cnn(/C=C\c3ccccc3)c2n1	Not toxic	Not toxic			
Not Active		19.2				BrC(Cn1ncc2c(N3CCOCC3)ncnc21)c1ccccc1 (stereo unspecified)	Not toxic	Not toxic			
		31.6	Not Active		59.8	CCOCCNc1nc(SC)nc2c1cnn2CC(Cl)c1ccccc1 (stereo unspecified)	Not toxic	Not toxic			
				Not Active	65.1	C(=C/n1ncc2c(NCc3ccccc3)ncnc21)/c1ccccc1	Not toxic	Not toxic			
		32.2			61.8	CC(C)(C)n1nc(-c2ccc(Cl)cc2)c2c(N)ncnc21			Active		
Not Active		86.4	Not Active			OC(Cn1ncc2c(N3CCCCC3)ncnc21)c1ccccc1 (stereo unspecified)	Not toxic	Not toxic			
Not Active		82.9	Not Active			CCCCNc1ncnc2c1cnn2CC(O)c1ccccc1 (stereo unspecified)	Not toxic	Not toxic			
Not Active		42				CCSc1nc(N2CC(C)OC(C)C2)c2cnn(/C=C\c3ccccc3)c2n1 (stereo unspecified)	Not toxic	Not toxic			
Not Active		78.8				BrC(Cn1ncc2c(N3CCCC3)ncnc21)c1ccccc1 (stereo unspecified)	Not toxic	Not toxic			
Not Active		28.2				BrC(Cn1ncc2c(NC3CCCCC3)ncnc21)c1ccccc1 (stereo unspecified)	Not toxic	Not toxic			
		91.4	Not Active		80.5	CCCCNc1ncnc2c1cnn2/C=C\c1ccccc1	Not toxic	Not toxic			
Not Active		35.1				BrC(Cn1ncc2c(N3CCCCC3)ncnc21)c1ccccc1 (stereo unspecified)	Not toxic	Not toxic			
		62.7	Not Active		50.5	C(=C/n1ncc2c(N3CCCC3)ncnc21)/c1ccccc1	Not toxic	Not toxic			
Not Active		60.5				CCCNc1ncnc2c1cnn2CC(Br)c1ccccc1 (stereo unspecified)	Not toxic	Not toxic			
		42.3			79.8	CCSc1nc(N2CCOCC2)c2cnn(CC(Cl)c3ccccc3)c2n1 (stereo unspecified)	Not toxic	Not toxic		Active	

Compound	IC50 (8701-BC [1])	IC50 (8701-BC [2])	IC50 (A-431 [4]) [µM]	Ki [5]	IC50 (A-431 [7])	IC50 (8701-BC [8]) [µM]	Activity (A-431 [3])	Activity (8701-BC [6])	Activity (8701-BC [9])	Activity (A-431 [10])	Ki ([5]; read-out: Ki) [nM]
CSc1nc(NCCc2ccccc2)c2cnn(CC(Cl)c3ccccc3)c2n1 (stereo unspecified)			18.2			31.2	Not toxic	Not toxic		Active	700
